From article PMC5595133 (Theranostics, 2017)

Experiments:
[1] = In vivo safety examination; set-up: species or system C57BL/6 mice
In short: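 This used the B16 s.c. model in C57BL/6 mice with tail-vein dosing in saline. Body weight was recorded every other day. On day 25 after implantation, 500 μL of blood was taken without heparin and centrifuged (4000 rpm, 5 min); ALT and AST were measured in serum. 20 μL of peripheral blood went for WBC, RBC and platelet counts by autoanalyzer. Heart, liver, spleen, kidney and lung were formalin-fixed, paraffin-embedded, cut at 5 μm and H&E-stained for light microscopy.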

B16 cells = assay: Cell cycle assay by flow cytometry; assay type: cell-based, mouse; settings: 50 nM (calculated by free DM1), 12 h
HUVEC cells = assay: Cell cycle assay by flow cytometry; assay type: cell-based, human; settings: 50 nM (calculated by free DM1), 12 h
MCF-7 cells = assay: Cell cycle assay by flow cytometry; assay type: cell-based, human; settings: 50 nM (calculated by free DM1), 12 h

COc1cc2cc(c1Cl)N(C)C(=O)C[C@H](OC(=O)[C@H](C)N(C)C(=O)CCS)[C@]1(C)O[C@H]1[C@H](C)[C@@H]1C[C@@](O)(NC(=O)O1)[C@H](OC)/C=C/C=C(\C)C2 [DM1, Maytansinoid DM1]
body weight change versus saline ([1]; B16 tumor-bearing C57BL/6 mice, 400 μg/kg DM1 i.v. every other day x5, n=6): significant body weight loss | H&E histology of major organs (heart, liver, spleen, lung, kidney) ([1]; end of test, 200×): severer organic damages | count of white blood cells (WBC) ([1]; peripheral blood at the end of test, n=6, compared with the normal value): decreased the count | liver function, circulating ALT and AST ([1]; serum on day 25, n=6): obvious hepatic cytolysis | percentage of cells in G2/M phase (B16 cells): 58.26% | percentage of cells in G2/M phase (HUVEC cells): 42.23% | percentage of cells in G2/M phase (MCF-7 cells): 57.18%
